Assay outcomes deposited in PubChem by Broad Institute.
Pf Dd2 growth: blocks growth of Plasmodium falciparum Dd2 parasites | P. falciparum Dd2 growth, SYBR Green, 72 h; active compounds read low | activity change, % at 10 µM | 94,000 compounds, 2.3% hits | AID 1159554; in the data active = activity change below about -80%; inconclusive = no clear call, values can overlap the other calls
IDH1 mut inh: blocks human IDH1 R132H reductase activity. diaphorase/resazurin fluorescence, 60 min. 70,000 compounds, 0.18% hits. O75874. AID 624101. inhibition, % at 10 µM; in the data active = inhibition above about 34%; inconclusive = no clear call, values can overlap the other calls; inactive = below about 11%;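 also: 0% = DMSO and 100% = no enzyme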
Target sequence (O75874 whole entry R132H): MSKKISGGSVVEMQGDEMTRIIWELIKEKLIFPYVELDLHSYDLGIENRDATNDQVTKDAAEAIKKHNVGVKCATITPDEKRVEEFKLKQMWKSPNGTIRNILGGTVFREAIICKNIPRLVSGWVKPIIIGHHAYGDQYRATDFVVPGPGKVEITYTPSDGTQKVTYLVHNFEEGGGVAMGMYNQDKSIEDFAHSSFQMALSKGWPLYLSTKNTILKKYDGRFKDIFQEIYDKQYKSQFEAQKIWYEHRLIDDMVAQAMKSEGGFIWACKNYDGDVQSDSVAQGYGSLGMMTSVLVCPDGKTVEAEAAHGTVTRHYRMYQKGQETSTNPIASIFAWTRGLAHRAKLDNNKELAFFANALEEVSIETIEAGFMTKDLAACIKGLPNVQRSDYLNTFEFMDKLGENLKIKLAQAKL
KDM4C inh: inhibitors of human demethylase GASC-1 KDM4C | Q9H3R0 | GST-KDM4C 2-372, H3K9me3 peptide, LANCE TR-FRET | inhibition, % at 12.5 µM | 96,000 compounds, 0.15% hits | AID 720574;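 active = mean replicate inhibition above about 25%, with at least 55% of replicates also reaching it, limit read from the data, passing the limit was not always enough; inconclusive = only one of those two conditions met; inactive = neither condition met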
Target sequence (Q9H3R0 2-372 limits assumed): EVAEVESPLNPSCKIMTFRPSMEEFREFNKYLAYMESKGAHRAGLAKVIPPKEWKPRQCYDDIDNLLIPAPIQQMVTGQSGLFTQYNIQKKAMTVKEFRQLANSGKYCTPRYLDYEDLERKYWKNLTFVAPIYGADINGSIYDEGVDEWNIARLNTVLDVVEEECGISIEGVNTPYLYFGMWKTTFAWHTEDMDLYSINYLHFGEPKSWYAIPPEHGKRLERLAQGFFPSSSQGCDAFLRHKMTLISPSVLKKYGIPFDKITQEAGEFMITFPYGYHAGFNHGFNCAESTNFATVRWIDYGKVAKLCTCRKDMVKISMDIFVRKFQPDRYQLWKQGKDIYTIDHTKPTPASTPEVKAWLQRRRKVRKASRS
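Material: N-terminal GST-fused human GASC-1 (KDM4C) fragment, residues 2-372. Input: 10 nM enzyme. Incubation: enzyme reaction 30 min, then detection 60 min, both room temperature. Doses: one test concentration per compound. Read-out basis: inhibition from TR-FRET ratio decrease. Detection: LANCE TR-FRET, excitation 340 nm, emissions 618 and 671 nm.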
T cruzi growth-1: inhibitors of T. cruzi proliferation; T. cruzi beta-gal in NIH3T3, GalScreen luminescence, 90 h; inhibition, % at 8.34 µM; 77,000 compounds, 5.9% hits; AID 624255;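 active = mean inhibition above about 93%, with at least 55% of replicates each passing it, limit read from the data, passing the limit was not always enough; inconclusive = only one of those two conditions holds; inactive = neither condition holds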
T cruzi growth-2: Trypanosoma cruzi proliferation inhibition; shares compounds with T cruzi growth-1; T. cruzi beta-gal in NIH3T3, GalScreen luminescence, 90 h; inhibition, % at 8.35 µM; 5,600 compounds, 72% hits;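 active = mean replicate inhibition above about 95% and at least 55% of replicates individually reaching it, limit read from the data; inconclusive = only one of the two criteria is met; inactive = neither criterion is met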
T cruzi growth-3: inhibitors of T. cruzi proliferation; inhibition, % at 2.09 µM; AID 651740; T. cruzi beta-gal in NIH3T3, GalScreen luminescence, 90 h; 5,600 compounds, 21% hits; shares compounds with T cruzi growth-1;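 active = mean inhibition above about 95%, with at least 55% of replicates also reaching it, limit read from the data; inconclusive = meets just one of the two conditions; inactive = meets neither condition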;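 also: plate controls were neutral control median for no effect and positive control median for full effect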
3T3 cytotox: kills mouse NIH/3T3 fibroblasts; shares compounds with T cruzi growth-1; NIH/3T3 viability, CellTiter-Glo ATP luminescence, 90 h; cytotoxicity (signal decrease), % at 8.35 µM; 5,600 compounds, 14% hits; AID 651742;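 active = mean signal decrease across replicates above about 35% based on untreated-well scatter, with enough replicates individually passing, limit read from the data; inconclusive = no rule stated though some were filed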;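 also: 0% = median of neutral control wells and 100% = median of positive control wells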
NIH3T3 tox 2: cytotoxicity in mouse NIH/3T3 fibroblasts. shares compounds with T cruzi growth-1. NIH/3T3 viability, CellTiter-Glo ATP luminescence, 90 h. inhibition, % at 24.9 µM. 5,600 compounds, 56% hits. AID 651744;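 active = mean loss of cell viability signal at or above a set limit, and enough replicates individually reaching it; inconclusive = meets only the mean limit or only the replicate share; inactive = meets neither condition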;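 also: 0% = median of neutral control wells and 100% = median of positive control wells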
The depositor's hits bear a star; ? = inconclusive; nt = no result shown. Only some compounds are listed: those with a hit (about 5.9% of all), similar ones and a draw of the others.

SMILES | Pf Dd2 growth | IDH1 mut inh | KDM4C inh | T cruzi growth-1 | T cruzi growth-2 | T cruzi growth-3 | 3T3 cytotox | NIH3T3 tox 2
CS(=O)(=O)N(CC(=O)Nc1ccc(C(F)(F)F)cc1)c1ccc(F)cc1 | nt | -0.1 | nt | nt | nt | nt | nt | nt
C[C@H](CO)N1C[C@H](C)[C@@H](CN(C)C(=O)Nc2cc(F)ccc2F)Oc2cc(-c3cccc(F)c3)ccc2S1(=O)=O | -58.1 | -0.6 | 0.1 | 107.1* | 111.4* | 88.3 | 24.5 | 32.1*
COc1ccc(S(=O)(=O)Nc2ccc3c(c2)C(=O)N([C@H](C)CO)C[C@H](C)[C@H](CN(C)S(=O)(=O)c2ccc(OC)cc2)OCCCC[C@H](C)O3)cc1 | -57.8 | 0.4 | 0.1 | 99.8* | 109.3* | 64.3 | 1.8 | 8.6
COc1ccc(S(=O)(=O)N(C)C[C@H]2OCCCC[C@@H](C)Oc3ccc(NS(=O)(=O)c4ccc(F)cc4)cc3C(=O)N([C@@H](C)CO)C[C@H]2C)cc1 | -51.3 | 3.2 | 0.8 | 100.4* | 98.5* | 75.1 | -16.2 | -14.6
COc1ccc(S(=O)(=O)N2CCCCN3[C@H](C2)[C@H](c2ccc(-c4cccnc4)cc2)[C@@H]3CO)cc1 | 30.0 | nt | -1.2 | 104.0* | 87.4 | 16.2 | 12.8 | 21.8
O=C(CSc1nc2cc(Cl)ccc2s1)Nc1ccc(I)cc1 | nt | 0.8 | nt | nt | nt | nt | nt | nt
C[C@H]1CN([C@@H](C)CO)S(=O)(=O)c2ccc(-c3cccc(C#N)c3)cc2O[C@@H]1CN(C)C(=O)Nc1ccccc1F | -56.2 | -0.5 | -0.9 | ? | 87.6 | 80.9 | 33.9 | 61.1*
COc1cc(C(F)(F)F)cc(C(F)(F)F)c1C(=O)N1CCC(C(=O)c2ccc(Cl)cc2)CC1 | nt | -0.8 | nt | nt | nt | nt | nt | nt
COc1ccccc1CNC(=O)C[C@H]1C[C@H]2c3cc(NC(=O)Nc4ccc(C(F)(F)F)cc4)ccc3O[C@H]2[C@H](CO)O1 | -61.2 | 0.4 | 2.6 | 133.8* | 107.5* | 52.4 | -20.5 | -19.3
C[C@H](CO)N1C[C@H](C)[C@@H](CN(C)Cc2ccc(C(F)(F)F)cc2)Oc2ccc(NC(=O)Nc3cccc4ccccc34)cc2C1=O | 10.7 | nt | -0.6 | 100.1* | 107.2* | 59.9 | 23.5 | 11.6
COc1ccc(CN(C)C[C@@H]2Oc3ccc(NC(=O)Cc4cn(C)c5ccccc45)cc3C(=O)N([C@H](C)CO)C[C@H]2C)cc1 | 13.1 | -30.9 | -0.4 | 33.4 | nt | nt | nt | nt
C[C@@H]1CN([C@H](C)CO)C(=O)c2cc(NC(=O)Cc3cn(C)c4ccccc34)ccc2O[C@@H]1CN(C)Cc1ccc(Oc2ccccc2)cc1 | -17.2 | -4.1 | -1.3 | 96.4* | 100.9* | 76.3 | 12.1 | 52.5*
C[C@@H]1CN([C@@H](C)CO)C(=O)c2cc(NC(=O)Nc3ccc(C(F)(F)F)cc3)ccc2O[C@@H]1CN(C)Cc1ccc(-c2ccccc2)cc1 | -22.9 | nt | -1.4 | 120.4* | 101.6* | 97.8* | 55.8* | 103.2*
CC(C)C#Cc1ccc([C@H]2[C@@H](CO)N3CCCCN(C(=O)Nc4ccccc4)C[C@@H]23)cc1 | 6.6 | nt | -0.2 | 113.3* | 107.5* | 67.1 | 40.7* | 33.8*
CCCC#Cc1ccc2c(c1)O[C@@H](CN(C)C(=O)NCCC)[C@@H](C)CN([C@H](C)CO)S2(=O)=O | -40.4 | -0.5 | 0.1 | 40.2 | nt | nt | nt | nt
C[C@@H]1CN([C@H](C)CO)C(=O)c2cc(NS(=O)(=O)c3cccs3)ccc2O[C@H]1CN(C)Cc1ccc(-c2ccccc2)cc1 | 0.8 | 3.7 | -2.6 | 19.1 | nt | nt | nt | nt
COc1ccccc1CNC(=O)C[C@@H]1C[C@@H]2c3cc(NC(=O)Cc4ccncc4)ccc3O[C@@H]2[C@H](CO)O1 | -47.2 | -0.1 | -0.9 | -44.6 | nt | nt | nt | nt
CCc1ccccc1NC(=O)CN(C)S(=O)(=O)c1ccc2ccccc2c1 | nt | -0.4 | nt | nt | nt | nt | nt | nt
Cc1ccc(NS(=O)(=O)c2cccc(C(=O)Nc3ccccc3C(=O)O)c2)cc1C | nt | -1.2 | nt | nt | nt | nt | nt | nt
C[C@@H]1CN([C@@H](C)CO)S(=O)(=O)c2ccc(C#CCN(C)C)cc2O[C@@H]1CN(C)Cc1ccc2c(c1)OCO2 | -54.1 | -0.5 | 2.7 | 84.9 | nt | nt | nt | nt
COc1ccccc1NC(=O)N1CCCCN2[C@H](CO)[C@H](c3ccc(-c4cccc(F)c4)cc3)[C@@H]2C1 | -70.8 | nt | -1.6 | 114.5* | 101.2* | 109.5* | 21.8 | 37.2*
COc1ccccc1NC(=O)c1c(NC(=O)c2ccco2)sc(C)c1C | nt | 0.5 | nt | nt | nt | nt | nt | nt
COc1cccc(S(=O)(=O)N2CCCCN3[C@H](CO)[C@H](c4ccc(-c5cccnc5)cc4)[C@H]3C2)c1 | -38.0 | nt | -1.1 | 109.8* | 97.4* | 66.2 | 33.4 | 34.9*
COC(=O)C1=C(C)Nc2ncnn2C1c1cccc(OC)c1OCc1ccccc1 (stereo not given) | nt | 0.2 | nt | nt | nt | nt | nt | nt
Cc1ccc(S(=O)(=O)N(C)C[C@H]2OCCCC[C@@H](C)Oc3ccc(NS(=O)(=O)c4ccc(Cl)cc4)cc3C(=O)N([C@@H](C)CO)C[C@H]2C)cc1 | -48.8 | -0.7 | -2.6 | ? | 102.5* | 116.1* | -33.5 | -15.8
SMILES | Pf Dd2 growth | IDH1 mut inh | KDM4C inh | T cruzi growth-1 | T cruzi growth-2 | T cruzi growth-3 | 3T3 cytotox | NIH3T3 tox 2
CO[C@H](CN(C)C(=O)C1CCOCC1)[C@H](C)CN(C(=O)Nc1ccc(C(F)(F)F)cc1)[C@H](C)CO | 12.4 | 0.1 | 0.6 | 113.5* | 104.2* | 39.3 | 11.2 | 44.9*
Cc1ccc(-c2ccc3c(c2)O[C@H](CN(C)Cc2ccncc2)[C@H](C)CN([C@H](C)CO)S3(=O)=O)cc1 | -15.1 | 52.2* | nt | 108.7* | 97.6* | 75.4 | 49.1* | 47.1*
OC[C@H]1[C@@H](c2ccc(-c3ccc(F)cc3)cc2)[C@@H]2CN(CCC(F)(F)F)CCCCN12 | -78.8 | nt | -0.9 | 94.3 | nt | nt | nt | nt
C[C@H](CO)N1C[C@H](C)[C@@H](CN(C)Cc2ccc(Cl)c(Cl)c2)OCCCC[C@H](C)Oc2ccc(NS(=O)(=O)c3cccs3)cc2C1=O | -19.6 | nt | -0.9 | ? | 85.0 | 107.2* | 11.1 | 104.0*
C[C@@H]1CN([C@@H](C)CO)C(=O)c2cc(NC(=O)NC3CCCCC3)ccc2O[C@@H](C)CCCCO[C@H]1CN(C)S(=O)(=O)c1ccc(F)cc1 | -54.6 | 2.0 | 1.3 | ? | 48.5 | 7.7 | 6.3 | 3.8
C[C@H]1CCCCO[C@@H](CN(C)C(=O)Nc2ccc3c(c2)OCO3)[C@@H](C)CN([C@@H](C)CO)C(=O)c2cc(NC(=O)Cc3ccccc3)ccc2O1 | -60.4 | 0.0 | 1.0 | ? | 102.8* | 10.6 | 6.3 | -8.6
C[C@@H]1CN([C@H](C)CO)C(=O)c2cc(C#Cc3ccccc3F)cnc2O[C@@H]1CN(C)S(=O)(=O)c1ccccc1 | -36.3 | -3.7 | 7.5 | 115.6* | 98.5* | 64.1 | 22.0 | 68.4*
COc1cccc(S(=O)(=O)Nc2ccc3c(c2)[C@@H]2C[C@@H](CC(=O)NCc4ccc(Cl)cc4)O[C@@H](CO)[C@@H]2O3)c1 | -40.1 | -0.2 | 3.2 | 78.2 | nt | nt | nt | nt
COc1ccccc1NC(=O)N1CCCCN2[C@H](CO)[C@H](c3ccc(-c4ccc(C)cc4)cc3)[C@@H]2C1 | -11.1 | nt | -0.7 | 87.2 | nt | nt | nt | nt
CO[C@H](CN(C)C(=O)C1CC1)[C@@H](C)CN(C(=O)Nc1ccc(C(F)(F)F)cc1)[C@@H](C)CO | -0.6 | 0.1 | 0.2 | 37.3 | nt | nt | nt | nt
CN(CC(=O)Nc1ccc(Oc2ccccc2)cc1)S(=O)(=O)c1ccccc1 | nt | -0.4 | nt | nt | nt | nt | nt | nt
